One may read the IC50 as the concentration needed to halve the response being measured. A higher IC50 goes with weaker potency. A word on the inhibition: it is how much of the control response was suppressed. A higher inhibition goes with a response far below the control.

Each structure is given as a SMILES string. Activity calls are given as the source filed them. The rule behind the calls is not given here.

Data set [1] is described as follows: Plasma protein binding in human plasma. Format: ADME, cell-free. The conditions noted are these: read-out: PPB (converted).
The target of data set [2] is Serine/threonine-protein kinase PAK 5 (Homo sapiens, UniProt Q9P286). Briefly: Inhibition of PAK5 (unknown origin).
The target in data set [3] is Serine/threonine-protein kinase PAK 2 (Homo sapiens, UniProt Q13177). The data set is described as follows: Inhibition of PAK2 (unknown origin).
In the next data set the target is T1, Ephrin type-B receptor 1 (Homo sapiens, UniProt P54762).
T1 sequence (P54762 whole entry): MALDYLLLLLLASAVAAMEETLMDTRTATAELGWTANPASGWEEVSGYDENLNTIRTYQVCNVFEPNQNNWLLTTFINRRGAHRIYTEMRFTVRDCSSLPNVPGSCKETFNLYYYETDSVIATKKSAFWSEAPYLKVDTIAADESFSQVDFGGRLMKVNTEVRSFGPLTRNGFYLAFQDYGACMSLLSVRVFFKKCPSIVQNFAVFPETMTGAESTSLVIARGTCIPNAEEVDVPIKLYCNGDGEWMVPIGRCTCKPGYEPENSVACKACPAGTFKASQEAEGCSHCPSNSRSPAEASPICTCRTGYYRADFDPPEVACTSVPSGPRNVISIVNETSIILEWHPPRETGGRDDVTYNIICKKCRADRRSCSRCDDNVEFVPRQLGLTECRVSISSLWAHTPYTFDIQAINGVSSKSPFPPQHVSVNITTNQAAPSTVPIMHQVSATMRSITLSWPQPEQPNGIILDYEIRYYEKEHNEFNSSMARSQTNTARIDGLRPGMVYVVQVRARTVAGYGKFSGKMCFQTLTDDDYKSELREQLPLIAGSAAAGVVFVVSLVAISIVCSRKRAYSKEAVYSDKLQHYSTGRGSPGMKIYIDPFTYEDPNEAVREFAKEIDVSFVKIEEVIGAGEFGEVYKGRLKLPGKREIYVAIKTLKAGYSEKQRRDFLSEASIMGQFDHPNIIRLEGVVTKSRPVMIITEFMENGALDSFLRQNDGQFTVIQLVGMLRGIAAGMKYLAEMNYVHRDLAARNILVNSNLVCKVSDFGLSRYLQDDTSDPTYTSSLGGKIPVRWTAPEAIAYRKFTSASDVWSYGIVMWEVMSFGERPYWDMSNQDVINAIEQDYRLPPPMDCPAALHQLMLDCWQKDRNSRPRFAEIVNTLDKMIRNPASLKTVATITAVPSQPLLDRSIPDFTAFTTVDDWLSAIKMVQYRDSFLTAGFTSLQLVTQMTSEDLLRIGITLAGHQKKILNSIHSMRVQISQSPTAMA
Briefly: Inhibition of EphB1 (unknown origin).

Data set [4] deals with MCF-10A. Briefly: Cytotoxicity against human MCF10A cells harboring PIK3CA H1047R mutant cells assessed as reduction in cell viability at 50 uM after 24 to 48 hrs by Celltiter-glo luminescence assay. Format: functional, cell-based. The method in brief: (§1)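 Cells sparsely plated in 96-well plates and allowed to adhere, then given DMSO or compound (0.1, 1, 10, 50 μM) for 24 and 48 h. Metabolically active cells quantified by CellTiter-Glo luminescence. MDA-MB-436 grown in DMEM/10% FBS; MCF10A PIK3CA (one endogenous H1047R allele) in DMEM/F12 with 5% horse serum, insulin, hydrocortisone.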

The next data set has as its system MDA-MB-436. Briefly: Cytotoxicity against human MDA-MB-436 cells assessed as reduction in cell viability at 50 uM after 24 to 48 hrs by Celltiter-glo luminescence assay. The data set is classed as functional, cell-based. The method in brief:
as §1
(In general: ATP-based viability assays read luminescence as a measure of living cells.)

Data set [5] is described as follows: Cytotoxicity against human MCF10A cells harboring PIK3CA H1047R mutant cells assessed as reduction in cell viability at 10 uM after 24 to 48 hrs by Celltiter-glo luminescence assay. Format: functional, MCF-10A. Put shortly:
as §1

Data set [6] deals with MCF-10A. Briefly: Antiinvasive activity against human MCF10A cells harboring PIK3CA H1047R mutant assessed as complete wound closure at 0.1 to 50 uM after 40 hrs by matrigel assay. The data set is classed as functional, cell-based.
Data set [7] deals with Serine/threonine-protein kinase PAK 4 (Homo sapiens, UniProt O96013). The data set is described as follows: Inhibition of PAK4 (unknown origin) at 1 uM.
Chain of Serine/threonine-protein kinase PAK 4 (O96013 whole entry, looked up): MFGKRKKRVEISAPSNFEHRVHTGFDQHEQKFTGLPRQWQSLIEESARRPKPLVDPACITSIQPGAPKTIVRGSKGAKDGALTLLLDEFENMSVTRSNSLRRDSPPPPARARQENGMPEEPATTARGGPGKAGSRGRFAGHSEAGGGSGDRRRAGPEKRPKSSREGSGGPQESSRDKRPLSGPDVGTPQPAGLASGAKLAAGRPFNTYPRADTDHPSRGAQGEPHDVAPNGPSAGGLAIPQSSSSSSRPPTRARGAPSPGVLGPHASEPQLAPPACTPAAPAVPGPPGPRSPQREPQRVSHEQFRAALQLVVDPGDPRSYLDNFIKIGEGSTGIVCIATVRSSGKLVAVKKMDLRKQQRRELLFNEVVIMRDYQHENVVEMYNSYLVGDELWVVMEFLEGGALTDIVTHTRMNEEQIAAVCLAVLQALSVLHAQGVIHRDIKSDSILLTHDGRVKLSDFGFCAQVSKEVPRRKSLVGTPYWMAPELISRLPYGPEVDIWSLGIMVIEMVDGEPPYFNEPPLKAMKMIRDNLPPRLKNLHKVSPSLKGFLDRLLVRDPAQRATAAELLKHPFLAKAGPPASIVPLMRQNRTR

Chain of Serine/threonine-protein kinase PAK 2 (Q13177 whole entry): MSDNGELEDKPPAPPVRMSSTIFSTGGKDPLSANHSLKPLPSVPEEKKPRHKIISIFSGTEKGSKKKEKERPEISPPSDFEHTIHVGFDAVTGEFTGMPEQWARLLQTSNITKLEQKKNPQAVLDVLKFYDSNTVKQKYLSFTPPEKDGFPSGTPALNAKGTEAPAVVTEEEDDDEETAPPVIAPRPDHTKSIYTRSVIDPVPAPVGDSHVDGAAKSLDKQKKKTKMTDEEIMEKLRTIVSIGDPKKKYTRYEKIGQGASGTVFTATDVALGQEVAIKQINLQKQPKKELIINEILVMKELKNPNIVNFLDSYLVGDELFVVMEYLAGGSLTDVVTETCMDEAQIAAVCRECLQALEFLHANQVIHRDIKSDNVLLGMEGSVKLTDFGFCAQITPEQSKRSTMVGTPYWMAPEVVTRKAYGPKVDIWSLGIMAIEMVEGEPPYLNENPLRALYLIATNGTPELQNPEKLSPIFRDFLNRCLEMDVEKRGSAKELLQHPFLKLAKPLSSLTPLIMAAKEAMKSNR
Chain of Serine/threonine-protein kinase PAK 5 (Q9P286 whole entry): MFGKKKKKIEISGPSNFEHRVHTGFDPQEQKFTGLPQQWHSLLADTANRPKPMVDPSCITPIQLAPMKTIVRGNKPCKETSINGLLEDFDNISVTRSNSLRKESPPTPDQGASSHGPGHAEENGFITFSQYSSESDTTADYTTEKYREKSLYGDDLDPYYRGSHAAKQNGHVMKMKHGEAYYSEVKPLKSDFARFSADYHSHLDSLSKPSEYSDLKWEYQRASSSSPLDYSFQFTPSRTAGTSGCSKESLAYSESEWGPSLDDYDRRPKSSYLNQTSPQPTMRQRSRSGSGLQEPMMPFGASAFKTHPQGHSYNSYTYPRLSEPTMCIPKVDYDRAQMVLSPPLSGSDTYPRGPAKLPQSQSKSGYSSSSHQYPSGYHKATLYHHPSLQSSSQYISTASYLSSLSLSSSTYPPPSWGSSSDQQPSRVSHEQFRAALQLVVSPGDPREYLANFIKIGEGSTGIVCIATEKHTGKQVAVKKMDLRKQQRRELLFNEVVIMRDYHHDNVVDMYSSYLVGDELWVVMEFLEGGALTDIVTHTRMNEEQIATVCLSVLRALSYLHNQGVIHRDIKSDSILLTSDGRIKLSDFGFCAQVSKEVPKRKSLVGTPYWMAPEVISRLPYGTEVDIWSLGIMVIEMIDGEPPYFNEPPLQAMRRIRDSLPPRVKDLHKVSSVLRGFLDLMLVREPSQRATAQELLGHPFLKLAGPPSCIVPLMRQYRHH

As for `COCCNc1nc2ccc(C#CC3(O)CCCCC3)cc2n1-c1ccnc(N)n1`, the fraction unbound in data set [1] is 0.04. The half-inhibitory concentration (IC50) in data set [2] is 126 nM; in data set [3], 970 nM; against Ephrin type-B receptor 1, > 10000 nM. Besides, the outcome in the data set with MCF-10A [4], in the data set on MDA-MB-436 and with MCF-10A [6] was Active. Also, in [5], the Activity was found to be 50%. Besides, in [7], the inhibition came out at 100%.

Values taken from ChEMBL document CHEMBL3124809, “Back pocket flexibility provides group II p21-activated kinase (PAK) selectivity for type I 1/2 kinase inhibitors” (J Med Chem, 2014).
